The test system of assay [1] is HeLa. Put plainly: Cell cycle arrest in human HeLa cells assessed as accumulation at S phase at 40 uM after 24 hrs by propidium iodide staining based flow cytometry (reference value: 31%). It counts as functional. In general terms: In flow cytometry, cells or beads pass a laser one at a time.
A further assay addresses Toll-like receptor 2 (Homo sapiens, UniProt O60603). Put plainly: Agonist activity at human TLR2 expressed in HEK293 cells assessed as induction of NF-kB activation-mediated SEAP production after 24 hrs by HTS assay. It counts as cell-based. In outline: (§1)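 Stable HEK293 lines expressing a single hTLR plus a SEAP reporter, grown in DMEM/10% FBS with selective antibiotics. Seeded at 5 × 10^4 cells/well for 24 h at 37 °C, then treated 24 h. Supernatant mixed with QUANTI-Blue, 1 h at 37 °C, OD 620 nm. Cognate agonists: Pam3CSK4 (TLR2), poly I:C (TLR3), LPS (TLR4), FLA-BS (TLR5), R848 (TLR7). EC50 as mean ± SD.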

For assay [2], the system named is HeLa. Put plainly: Cell cycle arrest in human HeLa cells assessed as accumulation at S phase at 20 uM after 24 hrs by propidium iodide staining based flow cytometry (reference value: 31%). The class given is functional.
Assay [3] deals with Toll-like receptor 3/8/9 (Homo sapiens) (UniProt O15455+Q9NR96+Q9NR97). As to the kind of experiment: Agonist activity at TLR3/TLR8/TLR9 in human THP1 cells assessed as increase in IL-6 mRNA level after 12 hrs by qRT-PCR method. It counts as cell-based. In outline:
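THP-1 cells (1.5 × 10^6/well) differentiated with PMA (20 nM) for 2 days, then 24 h in fresh RPMI 1640; nonadherent cells removed. Treated with indicated compound concentrations for 12 h, washed with PBS, and mRNA measured by qRT-PCR. Expressed as fold change versus untreated control, poly I:C (5 μg/mL) as reference. Mean ± SD of three independent experiments.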
For orientation: Quantitative PCR measures a nucleic acid by following its amplification.

The test system of assay [4] is HeLa. Put plainly: Cell cycle arrest in human HeLa cells assessed as accumulation at G0/G1 phase at 30 uM after 24 hrs by propidium iodide staining based flow cytometry (reference value: 52%). It counts as functional.
The next assay concerns the target T1, Toll-like receptor 7 (Homo sapiens, UniProt Q9NYK1).
T1 sequence (Q9NYK1 whole entry): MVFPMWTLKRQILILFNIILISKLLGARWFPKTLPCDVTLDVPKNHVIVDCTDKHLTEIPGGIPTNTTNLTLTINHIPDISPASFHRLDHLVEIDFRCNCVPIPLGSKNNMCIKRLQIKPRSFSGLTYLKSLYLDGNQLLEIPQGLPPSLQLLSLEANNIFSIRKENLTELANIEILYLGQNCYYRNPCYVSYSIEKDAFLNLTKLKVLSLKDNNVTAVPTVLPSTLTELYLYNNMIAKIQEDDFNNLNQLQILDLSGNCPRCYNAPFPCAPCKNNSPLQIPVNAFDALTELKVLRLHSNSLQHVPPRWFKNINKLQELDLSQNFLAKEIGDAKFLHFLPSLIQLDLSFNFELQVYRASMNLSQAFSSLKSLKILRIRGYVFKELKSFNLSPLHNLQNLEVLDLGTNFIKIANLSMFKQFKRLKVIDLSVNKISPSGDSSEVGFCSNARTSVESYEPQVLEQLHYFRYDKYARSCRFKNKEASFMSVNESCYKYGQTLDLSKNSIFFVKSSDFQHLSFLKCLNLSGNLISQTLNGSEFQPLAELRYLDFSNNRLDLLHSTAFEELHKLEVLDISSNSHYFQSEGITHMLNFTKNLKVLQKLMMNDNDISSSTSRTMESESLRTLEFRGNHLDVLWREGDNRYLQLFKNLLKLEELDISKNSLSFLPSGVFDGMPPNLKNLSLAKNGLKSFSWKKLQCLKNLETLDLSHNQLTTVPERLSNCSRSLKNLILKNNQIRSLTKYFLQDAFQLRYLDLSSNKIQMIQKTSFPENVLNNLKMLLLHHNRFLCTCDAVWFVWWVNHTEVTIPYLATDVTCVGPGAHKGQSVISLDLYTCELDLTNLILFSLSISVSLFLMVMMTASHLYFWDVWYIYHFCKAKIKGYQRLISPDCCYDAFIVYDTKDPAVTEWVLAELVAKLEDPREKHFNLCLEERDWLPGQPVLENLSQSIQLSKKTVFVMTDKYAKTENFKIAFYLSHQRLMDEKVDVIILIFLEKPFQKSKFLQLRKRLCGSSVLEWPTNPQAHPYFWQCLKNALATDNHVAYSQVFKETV
Put plainly: Agonist activity at human TLR7 expressed in HEK293 cells assessed as induction of NF-kB activation-mediated SEAP production after 24 hrs by HTS assay. The class given is cell-based. In outline:
as §1

By EC50 is commonly meant the concentration that produces a half-maximal response.

Some results are limits rather than exact numbers.

Chain of Toll-like receptor 2 (O60603 whole entry): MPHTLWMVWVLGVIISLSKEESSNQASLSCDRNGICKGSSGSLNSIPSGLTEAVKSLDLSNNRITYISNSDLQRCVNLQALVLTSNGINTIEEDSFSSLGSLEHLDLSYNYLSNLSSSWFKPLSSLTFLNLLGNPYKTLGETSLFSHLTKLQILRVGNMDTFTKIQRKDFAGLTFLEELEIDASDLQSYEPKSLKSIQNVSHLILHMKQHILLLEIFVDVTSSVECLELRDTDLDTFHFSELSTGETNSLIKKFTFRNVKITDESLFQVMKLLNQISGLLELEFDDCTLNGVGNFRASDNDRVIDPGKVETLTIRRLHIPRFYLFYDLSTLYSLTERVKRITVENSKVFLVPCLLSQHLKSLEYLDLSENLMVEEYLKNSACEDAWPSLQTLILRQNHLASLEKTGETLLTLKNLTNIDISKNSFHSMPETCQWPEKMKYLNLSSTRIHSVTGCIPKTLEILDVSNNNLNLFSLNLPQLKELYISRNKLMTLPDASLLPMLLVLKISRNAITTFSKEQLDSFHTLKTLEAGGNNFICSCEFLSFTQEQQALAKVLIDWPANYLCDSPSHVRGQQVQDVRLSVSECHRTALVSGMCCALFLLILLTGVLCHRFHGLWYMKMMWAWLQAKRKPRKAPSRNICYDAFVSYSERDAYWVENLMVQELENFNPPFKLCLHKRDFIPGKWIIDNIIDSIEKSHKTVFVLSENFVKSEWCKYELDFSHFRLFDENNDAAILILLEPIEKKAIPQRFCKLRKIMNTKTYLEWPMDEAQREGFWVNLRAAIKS
Chain of Toll-like receptor 3/8/9 (Homo sapiens) (O15455 whole entry, looked up): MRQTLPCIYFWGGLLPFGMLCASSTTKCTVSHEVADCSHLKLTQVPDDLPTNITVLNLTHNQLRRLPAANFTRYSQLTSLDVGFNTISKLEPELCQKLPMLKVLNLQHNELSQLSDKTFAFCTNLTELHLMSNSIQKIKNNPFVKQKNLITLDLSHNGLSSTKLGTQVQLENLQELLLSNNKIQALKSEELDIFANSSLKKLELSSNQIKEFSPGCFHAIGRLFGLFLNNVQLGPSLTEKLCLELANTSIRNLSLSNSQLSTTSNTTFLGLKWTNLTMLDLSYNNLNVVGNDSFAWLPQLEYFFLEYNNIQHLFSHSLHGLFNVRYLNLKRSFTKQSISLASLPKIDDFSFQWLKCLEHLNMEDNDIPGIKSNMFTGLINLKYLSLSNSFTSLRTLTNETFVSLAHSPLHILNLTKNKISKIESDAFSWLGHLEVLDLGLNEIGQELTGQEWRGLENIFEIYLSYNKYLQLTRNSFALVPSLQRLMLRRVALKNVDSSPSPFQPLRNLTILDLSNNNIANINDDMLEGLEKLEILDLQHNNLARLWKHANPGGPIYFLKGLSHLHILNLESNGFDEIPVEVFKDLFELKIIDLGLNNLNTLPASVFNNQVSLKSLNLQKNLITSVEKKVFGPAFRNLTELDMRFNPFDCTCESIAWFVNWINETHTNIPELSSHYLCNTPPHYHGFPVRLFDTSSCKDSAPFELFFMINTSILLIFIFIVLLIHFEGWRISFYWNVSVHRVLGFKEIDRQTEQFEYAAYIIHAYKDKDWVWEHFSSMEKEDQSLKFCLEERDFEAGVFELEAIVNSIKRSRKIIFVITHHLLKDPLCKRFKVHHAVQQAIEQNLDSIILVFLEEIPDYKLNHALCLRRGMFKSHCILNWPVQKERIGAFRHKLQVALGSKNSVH
Chain of Toll-like receptor 3/8/9 (Homo sapiens) (Q9NR96 whole entry, looked up): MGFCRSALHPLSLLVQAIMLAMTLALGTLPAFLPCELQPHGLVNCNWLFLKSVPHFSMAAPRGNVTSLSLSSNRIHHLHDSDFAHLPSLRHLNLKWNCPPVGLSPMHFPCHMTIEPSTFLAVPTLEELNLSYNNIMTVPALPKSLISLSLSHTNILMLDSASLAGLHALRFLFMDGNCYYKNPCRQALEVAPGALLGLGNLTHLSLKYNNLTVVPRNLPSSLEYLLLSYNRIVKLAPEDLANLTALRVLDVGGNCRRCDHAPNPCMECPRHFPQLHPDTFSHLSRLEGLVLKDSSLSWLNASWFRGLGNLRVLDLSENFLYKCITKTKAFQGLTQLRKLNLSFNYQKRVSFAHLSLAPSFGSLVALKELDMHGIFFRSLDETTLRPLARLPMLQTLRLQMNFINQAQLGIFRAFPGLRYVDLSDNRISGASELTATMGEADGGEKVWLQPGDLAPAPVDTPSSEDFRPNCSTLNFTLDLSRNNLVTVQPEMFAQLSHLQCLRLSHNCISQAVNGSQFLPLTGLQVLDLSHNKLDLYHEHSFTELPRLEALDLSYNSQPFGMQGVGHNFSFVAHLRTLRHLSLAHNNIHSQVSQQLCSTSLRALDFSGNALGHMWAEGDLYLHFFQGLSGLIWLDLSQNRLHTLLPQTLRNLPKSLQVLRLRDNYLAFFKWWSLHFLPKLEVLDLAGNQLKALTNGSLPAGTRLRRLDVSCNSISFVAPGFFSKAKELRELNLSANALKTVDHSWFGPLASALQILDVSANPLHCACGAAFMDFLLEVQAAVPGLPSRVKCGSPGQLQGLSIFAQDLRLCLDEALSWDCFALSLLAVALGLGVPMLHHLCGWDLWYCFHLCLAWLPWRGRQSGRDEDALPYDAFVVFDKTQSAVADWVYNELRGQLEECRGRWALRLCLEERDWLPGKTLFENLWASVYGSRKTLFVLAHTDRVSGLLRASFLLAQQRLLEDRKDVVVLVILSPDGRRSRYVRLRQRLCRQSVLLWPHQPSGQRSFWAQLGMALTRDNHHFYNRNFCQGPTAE
Chain of Toll-like receptor 3/8/9 (Homo sapiens) (Q9NR97 whole entry, looked up): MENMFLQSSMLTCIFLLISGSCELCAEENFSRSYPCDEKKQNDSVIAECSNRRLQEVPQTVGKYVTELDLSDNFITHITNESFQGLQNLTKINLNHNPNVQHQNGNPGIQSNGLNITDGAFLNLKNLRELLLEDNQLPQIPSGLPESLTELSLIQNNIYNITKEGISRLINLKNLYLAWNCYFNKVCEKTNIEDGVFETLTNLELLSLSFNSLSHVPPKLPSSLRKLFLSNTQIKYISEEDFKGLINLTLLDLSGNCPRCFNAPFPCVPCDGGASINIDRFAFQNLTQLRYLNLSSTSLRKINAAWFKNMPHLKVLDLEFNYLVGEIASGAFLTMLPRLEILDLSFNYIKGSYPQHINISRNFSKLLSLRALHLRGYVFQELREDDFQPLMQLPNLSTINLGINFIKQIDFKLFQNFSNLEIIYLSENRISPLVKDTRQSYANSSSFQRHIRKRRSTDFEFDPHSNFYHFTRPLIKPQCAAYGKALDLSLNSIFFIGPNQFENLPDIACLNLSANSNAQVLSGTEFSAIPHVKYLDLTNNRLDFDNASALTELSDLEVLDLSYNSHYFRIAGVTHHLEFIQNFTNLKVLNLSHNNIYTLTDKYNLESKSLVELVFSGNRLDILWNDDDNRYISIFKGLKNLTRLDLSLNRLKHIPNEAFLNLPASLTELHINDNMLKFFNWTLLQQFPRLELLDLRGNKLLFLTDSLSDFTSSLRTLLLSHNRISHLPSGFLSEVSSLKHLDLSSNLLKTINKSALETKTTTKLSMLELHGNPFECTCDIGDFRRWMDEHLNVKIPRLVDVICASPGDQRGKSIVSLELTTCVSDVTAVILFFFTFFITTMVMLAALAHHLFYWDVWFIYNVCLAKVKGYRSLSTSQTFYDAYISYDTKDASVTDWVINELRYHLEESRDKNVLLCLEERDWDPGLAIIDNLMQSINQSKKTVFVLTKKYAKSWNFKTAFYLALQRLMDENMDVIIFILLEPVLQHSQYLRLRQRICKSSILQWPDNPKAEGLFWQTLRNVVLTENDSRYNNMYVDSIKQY

For the molecule `O=[N+]([O-])c1ccc(COc2cc3c(cc2OCc2ccc([N+](=O)[O-])cc2)OC2(C=C3)CCOCC2)cc1`, the Activity was 41% in the assay with HeLa [1], 37% with HeLa [2], “Dose-dependent effect” in assay [3] and 41% with HeLa [4]. The 50% effective concentration (EC50) at Toll-like receptor 2 and on Toll-like receptor 7 was over 100 µM throughout.
